According to paper PMC11661184 (bioRxiv, 2024):
Residue numbers refer to the chain shown, from its start. Names and notes keep the numbering of the source. Blank lines part the entries; values can stand above or below the molecule they belong to.

Columns and labels:
[1] = target: 3xFLAG-TurboID-CaM C-lobe (human); assay: proximity labelling
[2] = test system: TurboID-CaM C-lobe; assay: Proximity biotinylation in HEK293T cells; type: cell-based, human; conditions: 50 µM biotin 15 min, basal Ca2+; n=4
In short: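 HEK293T cells co-expressed 3xFLAG-TurboID or 3xFLAG-TurboID-CaM C-lobe with 3xFLAG-hTRPA1 variants. About 48 h post-transfection, 50 uM biotin was added to the culture medium. After 15 min, cells were lysed and proteins captured on anti-FLAG resin (1 h, 4 °C), then eluted with 125 µg/ml 3xFLAG peptide. Biotinylated proteins were detected with HRP-streptavidin (1:50,000).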

[3] = test system: hTRPA1 expressed in Xenopus laevis oocytes; assay: Two-electrode voltage clamp, Ca2+ potentiation and desensitization; type: cell-based, human; conditions: for Potentiation by extracellular Ca2+ / Slowing of desensitization versus WT hTRPA1, intracellular Ca2+ chelated / Slowing of potentiation versus WT hTRPA1 / Slowing of desensitization versus WT hTRPA1: 1.8 mM Ca2+; for Potentiation by extracellular Ca2+: comparable peak current amplitudes; for Desensitization time constant / Potentiation time constant: 1.8 mM extracellular Ca2+, n=10 oocytes; for Residual activity after extracellular Ca2+ (of initial activity): 5 minutes after 1.8 mM extracellular Ca2+; for Residual activity after extracellular Ca2+ (of initial activity) / Slowing of desensitization versus WT hTRPA1: n=10 or 12 oocytes; for Slowing of desensitization versus WT hTRPA1, intracellular Ca2+ chelated: 500 µM EGTA-AM 20 min
[4] = test system: V5-tagged WT CaM; assay: Immunofluorescence co-localization with V5-WT CaM in Neuro2A cells; type: cell-based, human; conditions: for Co-localization with WT CaM (deconvolved IF images): resting Neuro2A cells, Airyscan
In short: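 Neuro2A cells were grown in DMEM with 10% FBS, transfected, then placed on poly-L-lysine coverslips for 16-20 h. Cells were fixed in 4% PFA, permeabilised with 0.1% Triton and blocked in 4% BSA. Staining used anti-V5 (1:500), Alexa488 anti-mouse (1:700) and Cy3 anti-FLAG (1:500), each for 45 min at RT. Airyscan images (63x oil) were deconvolved. Per-cell pixel-intensity Pearson's R used thresholds from mono-stained samples. Mean ± SD; two-tailed t-test.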

[5] = test system: CaM (Calmodulin-agarose); assay: CaM-agarose pulldown of TRPA1 constructs; type: binding; conditions: for CaM binding at basal Ca2+ concentration: n=3 independent experiments
In short: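 HEK293T cells were transfected with tagged TRPA1 constructs and lysed after 16-24 h in Tris pH 8.0 buffer containing 5 mM DDM and 500 µM EGTA. Free Ca²⁺ was set with CaCl₂, calculated from EGTA constants. 100 µg lysate was incubated with CaM-agarose for 1 h at 4 °C, washed, then eluted with 5 mM EGTA. Detection was by anti-FLAG or anti-MBP immunoblot, with tubulin input control. Enrichment is relative to the maximum within each replicate.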

[6] = test system: hTRPA1 expressed in Xenopus laevis oocytes; type: cell-based, human; conditions: for AITC sensitivity versus WT hTRPA1: Ca2+-free; for Gating kinetics and peak current amplitudes: absence of Ca2+, activation and closing at +80 mV, n=8
[7] = test system: hTRPA1 channel activity in HEK293T cells; assay: Ratiometric Ca2+ imaging of TRPA1 variant activity; type: cell-based, human; conditions: baseline, 10 µM or 100 µM AITC; n=4
In short: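 HEK293T cells (DMEM, 10% calf serum) were transiently transfected. At 16-24 h they were replated on poly-L-lysine glass, with parallel anti-FLAG immunoblot to check expression. One hour later cells were loaded with 10 µg/mL Fura-2 AM and 0.025% Pluronic F-127 in Ringer's for 1 h at RT. […] At least 90 cells per condition per experiment were analysed, with untransfected background subtracted. Mean ± SEM; two-tailed t-test.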

percent increase in biotinylation with TurboID-CaM C-lobe against free TurboID [1]: 40%
Molecule: 3xFLAG-WT hTRPA1 (wild type human TRPA1) (from UniProt O75762 1-1119) (natural protein)

CaM binding (CaM-agarose enrichment) ([5]; 0.1 µM Ca2+ (resting cytosolic), HEK293T lysate, immunoblot, n=11): robust interaction | CaM binding (CaM-agarose enrichment) ([5]; absence of Ca2+ (0 µM), HEK293T lysate, immunoblot): failed to bind CaM | CaM binding (CaM-agarose enrichment) ([5]; intermediate (500 µM) and extracellular (2 mM) Ca2+, n=11): stepwise decrease in binding
B1: WT hTRPA1: wild type human TRPA1 channel (protein)
chain: MKRSLRKMWRPGEKKEPQGVVYEDVPDDTEDFKESLKVVFEGSAYGLQNFNKQKKLKRCDDMDTFFLHYAAAEGQIELMEKITRDSSLEVLHEMDDYGNTPLHCAVEKNQIESVKFLLSRGANPNLRNFNMMAPLHIAVQGMNNEVMKVLLEHRTIDVNLEGENGNTAVIIACTTNNSEALQILLKKGAKPCKSNKWGCFPIHQAAFSGSKECMEIILRFGEEHGYSRQLHINFMNNGKATPLHLAVQNGDLEMIKMCLDNGAQIDPVEKGRCTAIHFAATQGATEIVKLMISSYSGSVDIVNTTDGCHETMLHRASLFDHHELADYLISVGADINKIDSEGRSPLILATASASWNIVNLLLSKGAQVDIKDNFGRNFLHLTVQQPYGLKNLRPEFMQMQQIKELVMDEDNDGCTPLHYACRQGGPGSVNNLLGFNVSIHSKSKDKKSPLHFAASYGRINTCQRLLQDISDTRLLNEGDLHGMTPLHLAAKNGHDKVVQLLLKKGALFLSDHNGWTALHHASMGGYTQTMKVILDTNLKCTDRLDEDGNTALHFAAREGHAKAVALLLSHNADIVLNKQQASFLHLALHNKRKEVVLTIIRSKRWDECLKIFSHNSPGNKCPITEMIEYLPECMKVLLDFCMLHSTEDKSCRDYYIEYNFKYLQCPLEFTKKTPTQDVIYEPLTALNAMVQNNRIELLNHPVCKEYLLMKWLAYGFRAHMMNLGSYCLGLIPMTILVVNIKPGMAFNSTGIINETSDHSEILDTTNSYLIKTCMILVFLSSIFGYCKEAGQIFQQKRNYFMDISNVLEWIIYTTGIIFVLPLFVEIPAHLQWQCGAIAVYFYWMNFLLYLQRFENCGIFIVMLEVILKTLLRSTVVFIFLLLAFGLSFYILLNLQDPFSSPLLSIIQTFSMMLGDINYRESFLEPYLRNELAHPVLSFAQLVSFTIFVPIVLMNLLIGLAVGDIAEVQKHASLKRIAMQVELHTSLEKKLPLWFLRKVDQKSTIVYPNKPRSGGMLFHIFCFLFCTGEIRQEIPNADKSLEMEILKQKYRLKDLTFLLEKQHELIKLIIQKMEIISETEDDDSHCSFQDRFKKEQMEQRNSRWNTVLRAVKAKTHHLEP
Increase in TRPA1 biotinylation with TurboID-CaM C-lobe versus TurboID [2]: approximately 40% | Desensitization with 10 mM versus 1.8 mM extracellular Ca2+ ([3]; 250 µM AITC, 125 µM niflumic acid, n=9): desensitize faster | Potentiation by extracellular Ca2+ ([3]; 250 µM AITC): rapid potentiation | Desensitization time constant ([3]; +80 mV, 250 µM AITC): 12.5 s | Potentiation time constant ([3]; +80 mV, 250 µM AITC): 2.2 s | Desensitization after extracellular Ca2+ addition ([3]; within 25 seconds of 1.8 mM Ca2+): nearly complete desensitization | Desensitization time constant ([3]; −80 mV, 250 µM AITC): 11.9 s | Potentiation time constant ([3]; −80 mV, 250 µM AITC): 2.7 s | Co-localization with WT CaM (deconvolved IF images) [4]: pronounced co-localization

CaM binding at basal Ca2+ concentration [5]: completely ablated CaM binding
B2: W1103A hTRPA1: hTRPA1 with W1103 mutated to alanine (protein)
chain: B1 chain with W1103A
TRPA1 biotinylation with TurboID-CaM C-lobe [2]: loss in biotinylation | Faster desensitization rate with 10 mM than with 1.8 mM extracellular Ca2+ ([3]; 250 µM AITC, 125 µM niflumic acid, n=10 or 11): approximately 3 fold | Potentiation by extracellular Ca2+ ([3]; 250 µM AITC): rapid potentiation | Slower desensitization than WT hTRPA1 with 1.8 mM Ca2+ ([3]; 250 µM AITC, 10 mM extracellular Ca2+, 125 µM niflumic acid): approximately 4 fold | Desensitization profile with buffered intracellular Ca2+ ([3]; 500 µM EGTA-AM 20 min pre-incubation): delayed desensitization profile compared to WT hTRPA1 channels and a faster desensitization profile than W1103A hTRPA1 channels without intracellular Ca^2+ buffering | Potentiation kinetics versus WT hTRPA1, buffered intracellular Ca2+ ([3]; 500 µM EGTA-AM, n=8): did not exhibit a significant change to potentiation kinetics | Residual activity after extracellular Ca2+ (of initial activity) [3]: 10–20% | Increase in translocated charge versus WT hTRPA1 ([3]; +80 mV): 10 fold | Slowing of desensitization versus WT hTRPA1, intracellular Ca2+ chelated ([3]; +80 mV, n=8): 10.5 fold | Slowing of potentiation versus WT hTRPA1 ([3]; +80 mV): ~ 1.8 fold | Slowing of desensitization versus WT hTRPA1 ([3]; +80 mV): 20 fold | Increase in translocated charge versus WT hTRPA1 ([3]; −80 mV): 20 fold | Slowing of desensitization versus WT hTRPA1, intracellular Ca2+ chelated ([3]; −80 mV, n=8): 10.7 fold | Slowing of potentiation versus WT hTRPA1 ([3]; −80 mV): ~ 3 fold | Slowing of desensitization versus WT hTRPA1 ([3]; −80 mV): 15 fold | AITC sensitivity versus WT hTRPA1 [6]: slightly reduced AITC sensitivities | Gating kinetics and peak current amplitudes [6]: not significantly different from WT hTRPA1

CaM binding at basal Ca2+ concentration [5]: failed to bind CaM
B3: hTRPA1^Δ1109–1119: hTRPA1 truncation lacking only the terminal 11 amino acids (protein)
chain: MKRSLRKMWRPGEKKEPQGVVYEDVPDDTEDFKESLKVVFEGSAYGLQNFNKQKKLKRCDDMDTFFLHYAAAEGQIELMEKITRDSSLEVLHEMDDYGNTPLHCAVEKNQIESVKFLLSRGANPNLRNFNMMAPLHIAVQGMNNEVMKVLLEHRTIDVNLEGENGNTAVIIACTTNNSEALQILLKKGAKPCKSNKWGCFPIHQAAFSGSKECMEIILRFGEEHGYSRQLHINFMNNGKATPLHLAVQNGDLEMIKMCLDNGAQIDPVEKGRCTAIHFAATQGATEIVKLMISSYSGSVDIVNTTDGCHETMLHRASLFDHHELADYLISVGADINKIDSEGRSPLILATASASWNIVNLLLSKGAQVDIKDNFGRNFLHLTVQQPYGLKNLRPEFMQMQQIKELVMDEDNDGCTPLHYACRQGGPGSVNNLLGFNVSIHSKSKDKKSPLHFAASYGRINTCQRLLQDISDTRLLNEGDLHGMTPLHLAAKNGHDKVVQLLLKKGALFLSDHNGWTALHHASMGGYTQTMKVILDTNLKCTDRLDEDGNTALHFAAREGHAKAVALLLSHNADIVLNKQQASFLHLALHNKRKEVVLTIIRSKRWDECLKIFSHNSPGNKCPITEMIEYLPECMKVLLDFCMLHSTEDKSCRDYYIEYNFKYLQCPLEFTKKTPTQDVIYEPLTALNAMVQNNRIELLNHPVCKEYLLMKWLAYGFRAHMMNLGSYCLGLIPMTILVVNIKPGMAFNSTGIINETSDHSEILDTTNSYLIKTCMILVFLSSIFGYCKEAGQIFQQKRNYFMDISNVLEWIIYTTGIIFVLPLFVEIPAHLQWQCGAIAVYFYWMNFLLYLQRFENCGIFIVMLEVILKTLLRSTVVFIFLLLAFGLSFYILLNLQDPFSSPLLSIIQTFSMMLGDINYRESFLEPYLRNELAHPVLSFAQLVSFTIFVPIVLMNLLIGLAVGDIAEVQKHASLKRIAMQVELHTSLEKKLPLWFLRKVDQKSTIVYPNKPRSGGMLFHIFCFLFCTGEIRQEIPNADKSLEMEILKQKYRLKDLTFLLEKQHELIKLIIQKMEIISETEDDDSHCSFQDRFKKEQMEQRNSRWNTVLR
TRPA1 biotinylation with TurboID-CaM C-lobe [2]: reduced biotinylation | Potentiation by extracellular Ca2+ ([3]; 250 µM AITC): rapid potentiation | Residual activity after extracellular Ca2+ (of initial activity) [3]: 20–30% | Increase in translocated charge versus WT hTRPA1 ([3]; +80 mV): 5 fold | Slowing of potentiation versus WT hTRPA1 ([3]; +80 mV): ~ 1.8 fold | Slowing of desensitization versus WT hTRPA1 ([3]; +80 mV): 16 fold | Increase in translocated charge versus WT hTRPA1 ([3]; −80 mV): large, albeit nonsignificant increase | Slowing of potentiation versus WT hTRPA1 ([3]; −80 mV): ~ 3 fold | Slowing of desensitization versus WT hTRPA1 ([3]; −80 mV): 10 fold | AITC sensitivity versus WT hTRPA1 [6]: slightly reduced AITC sensitivities | Gating kinetics and peak current amplitudes [6]: not significantly different from WT hTRPA1 | Co-localization with WT CaM (deconvolved IF images) [4]: greatly reduced co-localization | Pearson's correlation coefficient (R) of CaM:TRPA1 co-localization ([4]; Δ1109–1119 compared to WT, n=41 or 40 cells, ***p=0.0002): significant reduction in the CaM:TRPA1 co-localization | Basal and agonist-evoked channel activity compared to WT hTRPA1 [7]: increased basal and agonist-evoked activity
